Reference: ChEMBL document CHEMBL4400568, “The design of 1,4-naphthoquinone derivatives and mechanisms underlying apoptosis induction through ROS-dependent MAPK/Akt/STAT3 pathways in human lung cancer cells” (Bioorg Med Chem, 2019)
Active and inactive are the calls of the source. No cut-off for these calls is given here.

Key:
[1] = tested on: A549; experiment: Cytotoxicity against human A549 cells assessed as reduction in cell viability after 24 hrs by MTT assay; assay type: functional, cell-based; conditions: A549, 24 h
Outline: (§1)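 Log-phase cells seeded at 1 × 10⁴ per well. Lung cancer lines (A549, NCI-H23, NCI-H460) and normal lines (IMR-90, QSG-7701, HEK-293A) each exposed to 1, 3, 10, 30 and 100 μM for 24 h. MTT (5 mg/mL stock) added for 2 h at 37°C, formazan dissolved in DMSO, absorbance read at 490 nm. Three independent experiments, mean ± SD.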

[2] = tested on: IMR-90; experiment: Cytotoxicity against human IMR90 cells assessed as reduction in cell viability after 24 hrs by MTT assay; assay type: cell-based; conditions: imr-90, 24 h; outline: as §1
[3] = Cytotoxicity against human QSG7701 cells assessed as reduction in cell viability after 24 hrs by MTT assay; assay type: cell-based; outline: as §1
[4] = tested on: A549; experiment: Induction of apoptosis in human A549 cells assessed as decrease in Bcl-2 expression at 3 uM after 24 hrs by Western blot analysis; assay type: functional, cell-based
Outline: (§2)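 A549 cells exposed to 3 μM for 3, 6, 12 or 24 h; where NAC is used, 10 mM NAC is added 30 min before 24 h treatment. Lysate protein (30 μg) is run on 12% SDS-PAGE, blotted to nitrocellulose, blocked in 5% milk, primary antibody overnight at 4°C, then HRP anti-IgG. β-actin loading control; densitometry; three independent experiments, mean ± SD.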

[5] = tested on: A549; experiment: Induction of apoptosis in human A549 cells assessed as increase in Bad levels at 3 uM after 24 hrs by Western blot analysis; assay type: functional, cell-based; outline: as §2
[6] = tested on: A549; experiment: Induction of apoptosis in human A549 cells assessed as late apoptotic cells at 3 uM after 3 hrs by Annexin V-FITC/propidium iodide staining-based flow cytometric analysis (reference value: 4.52%); assay type: functional
[7] = tested on: A549; experiment: Induction of apoptosis in human A549 cells assessed as late apoptotic cells at 3 uM after 24 hrs by Annexin V-FITC/propidium iodide staining-based flow cytometric analysis (reference value: 4.52%); assay type: functional
[8] = tested on: A549; experiment: Cell cycle arrest in human A549 cells assessed as accumulation of cells at S phase at 3 uM after 12 hrs by propidium iodide staining-based flow cytometric analysis (reference value: 13.85%); assay type: functional
[9] = tested on: A549; experiment: Cell cycle arrest in human A549 cells assessed as accumulation of cells at G2 phase at 3 uM after 12 hrs by propidium iodide staining-based flow cytometric analysis (reference value: 24.02%); assay type: functional
[10] = tested on: A549; experiment: Cell cycle arrest in human A549 cells assessed as accumulation of cells at G1 phase at 3 uM after 24 hrs by propidium iodide staining-based flow cytometric analysis (reference value: 57.65%); assay type: functional
[11] = target: RAC-alpha serine/threonine-protein kinase (Homo sapiens) (UniProt P31749); experiment: Inhibition of AKT phosphorylation in human A549 cells at 3 uM by Western blot analysis; assay type: cell-based; conditions: TDE = time-dependent effect
RAC-alpha serine/threonine-protein kinase (Homo sapiens), sequence (P31749 whole entry): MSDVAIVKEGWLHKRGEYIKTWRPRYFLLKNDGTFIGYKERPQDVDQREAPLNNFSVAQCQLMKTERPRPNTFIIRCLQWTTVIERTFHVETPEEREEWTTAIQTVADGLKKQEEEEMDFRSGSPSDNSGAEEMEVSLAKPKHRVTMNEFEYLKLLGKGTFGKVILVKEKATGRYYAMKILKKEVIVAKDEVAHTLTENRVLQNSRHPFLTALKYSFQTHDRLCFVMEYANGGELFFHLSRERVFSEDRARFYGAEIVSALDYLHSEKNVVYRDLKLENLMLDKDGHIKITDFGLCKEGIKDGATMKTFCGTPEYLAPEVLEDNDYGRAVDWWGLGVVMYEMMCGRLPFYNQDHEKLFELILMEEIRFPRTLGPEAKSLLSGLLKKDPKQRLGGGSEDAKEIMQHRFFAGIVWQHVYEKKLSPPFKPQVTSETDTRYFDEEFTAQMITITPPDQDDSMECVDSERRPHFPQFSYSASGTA
Outline: (§3)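 A549 cells exposed to 3 μM for 3, 6, 12 or 24 h. Lysate protein (30 μg) run on 12% SDS-PAGE and blotted to nitrocellulose. Membranes blocked in 5% skim milk, primary antibodies at 4°C overnight, then HRP anti-IgG secondary for 1 h at room temperature. β-actin was the internal control. Bands quantified by densitometry; three independent experiments, mean ± SD.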

[12] = tested on: A549; experiment: Inhibition of ERK in human A549 cells assessed as decrease in STAT3 phosphorylation at 3 uM after 3 to 24 hrs by Western blot analysis; assay type: cell-based; outline: as §3
[13] = target: c-Jun N-terminal kinase, JNK (Homo sapiens) (UniProt P45983+P53779+P45984); experiment: Activation of JNK phosphorylation in human A549 cells at 3 uM after 3 to 24 hrs by Western blot analysis; assay type: cell-based; outline: as §2
[14] = tested on: A549; experiment: Induction of ROS generation in human A549 cells at 3 uM by DCFH-DA staining-based flow cytometric analysis; assay type: functional, cell-based; conditions: TDE = time-dependent effect
Outline: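 A549 cells loaded with DCFH-DA (10 μM per legend) for 30 min, then exposed to 3 μM at 37°C for 3, 6, 12 or 24 h. After two PBS washes, intracellular fluorescence is quantified by flow cytometry. Three independent experiments, mean ± SD.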

[15] = tested on: A549; experiment: Induction of apoptosis in human A549 cells assessed as late apoptotic cells at 3 uM in presence of NAC by Annexin V-FITC/propidium iodide staining-based flow cytometric analysis (reference value: 0.22%); assay type: functional
[16] = tested on: A549; experiment: Inhibition of ERK phosphorylation in human A549 cells at 3 uM after 24 hrs in presence of NAC by Western blot analysis; assay type: cell-based
Outline: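 A549 cells pretreated with 10 mM NAC for 30 min, then exposed to compound for 24 h. Lysate protein (30 μg) resolved on 12% SDS-PAGE and transferred to nitrocellulose. Probed with primary antibodies overnight at 4°C, then HRP secondary. Band densities from three independent experiments, mean ± SD.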

[17] = target: MAP kinase p38 (Homo sapiens) (UniProt O15264+Q15759+Q16539+P53778); experiment: Activation of p38 phosphorylation in human A549 cells at 3 uM after 24 hrs in presence of NAC by Western blot analysis; assay type: cell-based; outline: as §2
[18] = tested on: A549; experiment: Induction of apoptosis in human A549 cells assessed as apoptotic morphological changes at 3 uM by Annexin V-FITC/propidium iodide staining-based flow cytometric analysis; assay type: functional, cell-based; conditions: TDE = time-dependent effect

Row | inhibition [11] | Activity [13] | Activity [17] | SMILES | IC50 [1] | Activity [2] | Activity [3] | Activity [4] | Activity [5] | Activity [6] | Activity [7] | Activity [8] | Activity [9] | Activity [10] | inhibition [12] | Activity [14] | Activity [15] | inhibition [16] | Activity [18]
1 | Tde | Active | inactive | CCCS(=O)(=O)C12OC1C(=O)c1c(OC)ccc(OC)c1C2=O (stereo unspecified) | 2.59 µM | Non-Toxic | Non-Toxic | Active | Active | 5.11% | 6.31 - 8.05% | 9.06% | 17.49% | 72.02% | Active | Tde | 2.67% | inactive | Tde
2 | Tde | Active | inactive | CCCCCCCCCS(=O)(=O)C12OC1C(=O)c1c(OC)ccc(OC)c1C2=O (stereo unspecified) | 7.54 µM | Non-Toxic | Non-Toxic | Active | Active | 5.43% | 1.89 - 12.93% | 7.18% | 20.99% | 71.38% | Active | Tde | 3.03% | inactive | Tde
